Results as given in article PMC10438863 (Journal of Enzyme Inhibition and Medicinal Chemistry, 2023).

How the values were obtained:
MDA-MB-231 cells [1] = experiment: Transwell invasion assay; format: cell-based; details: 60 nM, untreated 81.3 ± 5.7
A549 = experiment: CCK-8 antiproliferative assay, A549; format: cell-based; details: read-out: IC50 (µM) A549; A549; CCK-8, 72 h; mean ± SD
Summary of the method: (§1)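 Cells were grown in RPMI-1640 with 10% FBS at 37 °C in 5% CO2. About 3.5 × 10^3 cells/well were seeded, grown 24 h, then given test compound at several concentrations for 72 h in triplicate wells. CCK-8 was added for 2–3 h and OD read at 450 nm to give inhibition rate or IC50. K562 screen: mean of ≥2 independent experiments. Five-line panel: mean ± SD of three.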

[2] = test system: Cyclin B1, Cdc-2 and Cdc-25c; experiment: Western blot of G2/M phase associated proteins; format: cell-based; details: K562; 48 h; western blotting; dose-dependent
Summary of the method: (§2)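 K562 cells were treated with or without test compound at several concentrations for 48 h. They were lysed in cold buffer with PMSF and centrifuged at 14,000 rpm for 15 min, and protein was quantified by BCA. Equal protein was run on SDS-PAGE, blotted to PVDF, blocked in 5% skim milk for 2 h, probed overnight at 4 °C, then secondary antibody for 1–2 h, and detected by ECL with densitometry. Targets: Cdc-2, Cyclin B1, Cdc25c; Bad, Bax, Bcl-2, Bcl-xl; GAPDH reference.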

K562 cells [3] = experiment: Hoechst 33342 staining; format: cell-based; details: 48 h
[4] = test system: colchicine binding site on tubulin; experiment: [3H]-colchicine competition scintillation proximity assay; details: tubulin 1 µM, [3H]-colchicine 5 µM
Summary of the method: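 Competition scintillation proximity assay. Test compound was added to buffer (80 mM PIPES pH 6.8, 1 mM EGTA, 1 mM MgCl2, 10% glycerol, 1 mM GTP) containing tubulin 1 µM, then [3H]-colchicine 5 µM. After 2 h incubation, streptavidin-labelled SPA beads were added and radioactivity counted. Percent inhibition of colchicine binding was reported as mean ± SD of three independent experiments.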

H22 allograft = H22 allograft mice model, in vivo antitumor effect; details: 20 mg/kg i.v. once a day, three weeks
Summary of the method: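 H22 cells in log phase (1 × 10^7 cells/mL, 0.1 ml) were injected s.c. into the right flank. Tumour size and body weight were recorded every two days. Mice were sacrificed at about 21 days. TGI (%) = (1 − Wt/Wc) × 100, using mean tumour weights.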

H22 = experiment: CCK-8 antiproliferative assay, H22; format: cell-based, mouse; details: read-out: IC50 (µM) H22; H22; CCK-8, 72 h; mean ± SD
Summary of the method: as §1

K562 cells [5] = experiment: PI cell cycle flow cytometry; format: cell-based; details: 48 h, untreated 12.99 ± 0.26%
HUVECs [6] = experiment: HUVEC tube formation assay on Matrigel; format: cell-based, human; details: 60 nM
H22 tumour = experiment: Immunohistochemistry of tumour tissue; format: in vivo, mice; details: H22 tumours; 20 mg/kg; IHC; vs control group
Summary of the method: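 Tumours came from the vehicle, CA-4 20 mg/kg and test compound 20 mg/kg allograft groups. They were fixed in 4% paraformaldehyde overnight, paraffin-embedded and sectioned. Sections were blocked with 1% BSA for 20 min, incubated with CD31 or Ki67 primary antibody overnight at 4 °C, then HRP goat anti-rabbit for 1 h, developed with DAB and counterstained with haematoxylin. CD31 staining gave microvessel density.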

MDA-MB-231 cells [7] = experiment: Transwell migration assay; format: cell-based; details: 60 nM, untreated 231.3 ± 12.2
HUVEC = experiment: Inhibition of HUVEC proliferation; format: cell-based, human; details: read-out: IC50 in inhibiting the proliferation of HUVEC
K562 cells [8] = experiment: Annexin V-FITC/PI apoptosis flow cytometry; format: cell-based; details: 60 nM, 48 h, control 2.47%
Bcl-2 protein family = experiment: Western blot of apoptosis associated proteins; format: cell-based; details: K562, 48 h, western blotting
Summary of the method: as §2

Hela = experiment: CCK-8 antiproliferative assay, Hela; format: cell-based; details: read-out: IC50 (µM) Hela; Hela; CCK-8, 72 h; mean ± SD
Summary of the method: as §1

K562 cell line = experiment: CCK-8 antiproliferative assay, K562; format: cell-based; details: K562, CCK-8, 72 h
Summary of the method: as §1

K562 cells [9] = experiment: Confocal immunofluorescence assay of microtubule networks; format: cell-based; details: 48 h, 15, 30, 60 nM
[10] = H&E staining of vital organs, in vivo safety; details: mice; 20 mg/kg; heart, liver, spleen, lung, kidney
Summary of the method: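 Heart, liver, spleen, lung and kidney came from the H22 allograft mice at sacrifice: vehicle, CA-4 20 mg/kg and test compound 20 mg/kg groups. Organs were fixed in 4% paraformaldehyde overnight, paraffin-embedded, sectioned and stained with haematoxylin and eosin.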

HUVECs [11] = experiment: HUVEC wound healing assay; format: cell-based, human; details: 24 h, dose-dependent
Summary of the method: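 HUVECs were seeded at 5 × 10^5 cells/well overnight and incubated with or without test compound at several concentrations for 24 h. The monolayer was then scratched with a pipette tip and washed with PBS. The wound was imaged at 100× and imaged again after a further 24 h of culture.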

normal cell line HFL-1 = experiment: CCK-8 assay, normal cell line HFL-1; format: cell-based; details: read-out: IC50 (µM) HFL-1; normal cell line HFL-1; CCK-8, 72 h; mean ± SD
Summary of the method: as §1

With “2-methoxy-4-((4,5,6-trimethoxy-2,3-dihydro-1H-inden-2-yl)methyl)phenol [Compound 12d]” the “number of invaded cells” value (MDA-MB-231 cells [1]) was 51.3 ± 2.5, the IC50 (A549) was 0.087 ± 0.009 µM and the “expression levels of Cyclin B1, Cdc-2 and Cdc-25c” value [2] was “down-regulate”. For the same substance, the “apoptosis morphology and nucleus changes” value (K562 cells [3]) was “induced K562 cells nuclear fragmentation and cell morphology changes”, the “Inhibition (%) of colchicine binding” value ([4]; compound 1 µM) was 59.81 ± 3.84% and the “Inhibition (%) of colchicine binding” value ([4]; compound 5 µM) was 71.43 ± 1.03%. For the same substance, the body weight (H22 allograft) was “no obvious body weight loss”, the “tumour growth inhibition (TGI) value” (H22 allograft; by tumour weight) was 74.94% and the IC50 (H22) was 0.068 ± 0.008 µM. The “population at the G2/M phase” value (K562 cells [5]; 15 nM) was 16.07 ± 0.83%, the “population at the G2/M phase” value (K562 cells [5]; 30 nM) was 21.23 ± 1.14% and the “population at the G2/M phase” value (K562 cells [5]; 60 nM) was 24.66 ± 0.63%. For the same substance, the “tube formation (capillary-like tubular networks) of HUVECs” value (HUVECs [6]) was “almost all of the tube-like structure was broken”, the Ki67-positive cells (H22 tumour) was “decreased number of Ki-67 positive cells” and the “microvessel density (MVD), CD31” value (H22 tumour) was “lower MVD level”. The “number of migrated cells” value (MDA-MB-231 cells [7]) was 124.0 ± 9.2, the IC50 (HUVEC) was 2260 ± 380 nM and the “percent of total apoptosis cells” value (K562 cells [8]) was 57.90%. The “expression of antiapoptotic proteins Bcl-2 and Bcl-xl” value (Bcl-2 protein family) was “downregulated”, the “expression level of proapoptotic proteins Bax and Bad” value (Bcl-2 protein family; dose-dependent) was “upregulated” and the IC50 (Hela) was 0.078 ± 0.005 µM. The “Inhibition rate (%)” value (K562 cell line; 0.1 µM) was 78.82%, the “Inhibition rate (%)” value (K562 cell line; 1 µM) was 80.57% and the IC50 (K562 cell line; read-out: IC50 (µM) K562, mean ± SD) was 0.028 ± 0.007 µM. For the same substance, the “effect on microtubule networks” value (K562 cells [9]) was “caused disorder and destruction of microtubule networks”, the “pathological damage of vital organs (H&E)” value [10] was “without obvious pathological damage” and the “wound healing effect of HUVECs” value (HUVECs [11]) was “the wound healing effect was disrupted”. The IC50 (normal cell line HFL-1) was 0.271 ± 0.031 µM.
